The list is not random: actives were taken first. Their share in the collection is about 1.8%.
Hck Nef HTS: inhibitors of human Hck kinase activated by Nef; Recombinant Hck-YEEI plus Nef, Z-Lyte FRET kinase assay; inhibition, % at 20 µM; hit rate 0.68% among 220,000;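 active = Hck-Nef kinase inhibition above about 50%, limit read from the data; inactive = inhibition below that limit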;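 note: 0% = DMSO with Hck plus Nef and 100% = Hck alone without Nef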
Runt-SMMHC FRET: Runt domain-CBFb-SMMHC interaction inhibition | hit rate 0.74% among 220,000 | Cerulean-Runt/Venus-CBFb-SMMHC FRET ratio 530/480, 1 h | inhibition, % at 20 µM;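 active = mean inhibition across duplicate retests at 20 µM reaching about 50%, limit read from the data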;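 note: 0% = DMSO wells and 100% = wells with excess untagged CBFb-SMMHC; inhibitors lower the FRET ratio by blocking Runt binding to CBFb-SMMHC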
Target sequence (Q01196 whole entry, looked up, the tested form may be a part): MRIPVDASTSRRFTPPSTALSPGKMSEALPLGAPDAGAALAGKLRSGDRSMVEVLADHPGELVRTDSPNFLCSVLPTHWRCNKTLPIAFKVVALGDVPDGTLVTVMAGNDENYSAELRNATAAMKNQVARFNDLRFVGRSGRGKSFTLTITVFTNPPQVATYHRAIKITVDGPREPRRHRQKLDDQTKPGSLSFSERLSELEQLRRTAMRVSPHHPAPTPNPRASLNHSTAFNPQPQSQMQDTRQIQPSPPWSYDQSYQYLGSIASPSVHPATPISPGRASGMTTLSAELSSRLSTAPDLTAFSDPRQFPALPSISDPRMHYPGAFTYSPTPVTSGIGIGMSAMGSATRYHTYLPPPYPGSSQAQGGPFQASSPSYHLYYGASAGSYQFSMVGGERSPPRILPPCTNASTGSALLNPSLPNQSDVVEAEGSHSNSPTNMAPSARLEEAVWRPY
Target sequence (Q13951 whole entry, looked up, the tested form may be a part): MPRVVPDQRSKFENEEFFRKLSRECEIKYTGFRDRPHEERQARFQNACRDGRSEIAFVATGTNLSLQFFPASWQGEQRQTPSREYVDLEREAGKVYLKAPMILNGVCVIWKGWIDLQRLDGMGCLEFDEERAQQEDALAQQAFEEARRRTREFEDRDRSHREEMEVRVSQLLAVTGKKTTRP
RanGTP-Impb inh: inhibitors of RanGTP-importin-beta interaction, primary screen, biochemical, FRET, CFP-Ran, YFP-importin-beta, homogeneous. inhibition, % (concentration not given with the values). AID 2216. hit rate 1.1% among 300,000. cell-free CFP-Ran/YFP-importin-beta FRET ratio;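 active = more than half of the replicate wells show a fall in the fluorescence ratio signal beyond about 16%, limit read from the data, passing the limit was not always enough; inconclusive = exactly half of the replicate wells pass the set limit; inactive = fewer than half of replicates pass the limit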;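 note: 0% = DMSO wells and 100% = Ran loaded with GDP instead of GTP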
Runt-CBFb FRET: inhibitors of human RUNX1 Runt domain binding to CBFb; hit rate 0.46% among 220,000; Q01196+Q13951; inhibition, % at 20 µM; AID 1496; Cerulean-Runt/Venus-CBFb FRET ratio 530/480, 1 h;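 active = inhibition over about 50% at 20 µM in the single-dose screen, limit read from the data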;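 note: 0% = DMSO wells and 100% = excess unlabeled CBFb competitor control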
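test system = Cerulean-Runt domain fusion protein, energy donor | probe or stimulus = Venus-CBFb binding partner, 100 nM | incubation = two 1 h room-temperature incubations shielded from light | detection = fluorescence energy transfer, 422 nm excitation, 530/480 nm emission | measure = loss of energy transfer signal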
Runt-CBFb TRFRET: Runt-CBFb binding inhibition. shares compounds with Runt-CBFb FRET. TR-FRET RUNX1 Runt domain-CBFb binding. inhibition, % at 20 µM. hit rate 20% among 480. AID 1502; in the data active = inhibition above about 40%
Numbers without * were called inactive; i = inactive; ? = inconclusive; . = no result given.

SMILES	Hck Nef HTS	Runt-SMMHC FRET	RanGTP-Impb inh	Runt-CBFb FRET	Runt-CBFb TRFRET
CN1/C(=C\C(=O)c2cccs2)Sc2ccccc21	50	94*	?	52*	0
Cc1c(CCC(=O)O)c(=O)oc2cc3occ(C(C)(C)C)c3cc12	14	-3	-4	-2	.
CSCC[C@H](NC(=O)OC(C)(C)C)C(=O)N1CCC(C(=O)N[C@@H](C)C(=O)NC(C)c2ccccc2)CC1 (some centres not stated)	.	.	-3	.	.
CCOC(=O)CN1NC2(CCCC(C)C2)NC1=S (configuration not stated)	1	32	?	51*	10
CCC(=O)/C=C1/Sc2ccccc2N1CC	6	44	1	55*	12
COc1cccc2[nH]c3c(Cl)ncnc3c12	3	2	3	52*	28
Cc1ccc(NC(=O)c2cnccn2)cc1C	.	.	6	.	.
COc1cc(C(=O)NCCNc2nc3c(C)c(C)ccc3cc2C#N)cc(OC)c1OC	.	.	2	.	.
CC(NC(=O)/C(C#N)=C1\N=C(NC(=O)c2cccs2)c2ccccc21)c1ccccc1 (configuration not stated)	0	15	-1	10	.
O=C(NCC1CCCO1)c1ccc(N2CCCCC2)c([N+](=O)[O-])c1 (configuration not stated)	.	.	2	.	.
Cc1cc(C)c2c(N)c(C(=O)Nc3nccs3)sc2n1	6	39	0	56*	16
Nc1ccc2c(c1)Cc1cc([N+](=O)[O-])ccc1-2	-1	-57	-16	-20	.
CCCCC(=O)NNC(=S)NC(=O)c1ccc([N+](=O)[O-])cc1	22	22	3	54*	-20
CC(=O)N1CC[n+]2c(-c3ccc(Cl)cc3)csc21	16	58*	-1	60*	10
CC(C)(C)c1ccc(C(=O)c2cn[nH]c2-c2ccccc2O)cc1	.	.	1	.	.
CN(C)S(=O)(=O)c1ccc(=S)[nH]c1	1	43	0	50*	-61
CCOc1ccc2nc(SCC(=O)N3c4ccccc4Sc4ccccc43)c(C#N)cc2c1	4	-7	?	-1	.
CCN1CC=C2C(C#N)=C(N)C(C#N)(C#N)[C@H](c3cccc(OC)c3OC)[C@H]2C1	18	62*	.	41	.
O=S(=O)(Nc1ccon1)c1ccc(Br)cc1	.	.	-3	.	.
CCC(C)n1c(-c2ccco2)nc2nc3ccccc3nc21 (configuration not stated)	28	10	1	.	.
O=C(O)c1cc(Cl)ccc1-c1ccc(/C=C/c2cc(C(F)(F)F)[nH]c(=O)n2)o1	26	92*	-378	52*	29
CN(C)c1oc(/C=C/c2ccccc2)nc1C#N	71*	122*	11	63*	-34
O=C(NNC(=O)c1cc(O)c(O)c(O)c1)NC1CCCCC1	-1	66	6	55*	61*
COc1ccccc1N1CCN(/N=C/c2cc(OC)c(O)c(OC)c2)CC1	2	47	4	59*	35
CSc1ccc(CN2CCC(n3nccc3NC(=O)c3ccccc3C)CC2)cc1	.	.	0	.	.
SMILES	Hck Nef HTS	Runt-SMMHC FRET	RanGTP-Impb inh	Runt-CBFb FRET	Runt-CBFb TRFRET
Cn1c(=O)[nH]c(=O)c2c1nc(SCCN1CCCCC1)n2CCCc1ccccc1	1	47	.	52*	i
O=c1cc(O)n(Cc2ccc(F)cc2)c(=O)[nH]1	.	.	1	.	.
CCCn1c(CCC(=O)O)ccc1-c1cccs1	4	26	?	11	.
Cc1ccc(NC(=O)CCc2nc3sc4c(c3c(=O)[nH]2)CCCC4)c(Br)c1	.	.	-1	.	.
NS(=O)(=O)c1cc(C(=O)OCC(=O)Nc2ccc(N3CCCCC3)cc2)ccc1Cl	-4	1	3	81*	17
c1ccc(-c2onc3cc4c(cc23)OCCO4)cc1	-5	104*	6	77*	11
O=C(NCc1ccco1)c1cccnc1-c1nc2ccccc2s1	0	31	4	50*	40*
CN1CCc2c(sc3c2C(=O)NC(c2cccc(OC(=O)c4cccs4)c2)N3)C1 (configuration not stated)	24	106*	140*	51*	6
CCOC(=O)NN=C1CN(S(=O)(=O)c2ccc(C)cc2)C1	.	.	6	.	.
c1ccc(-n2cnc3ccccc32)nc1	.	.	-1	.	.
CCN1CCc2nc(NC(=O)c3ccc4c(c3)OCCO4)sc2C1	7	112*	80*	51*	-13
COCCOn1c(SCCOC)nc2ccccc2c1=O	11	1	-2	3	.
Cc1ccc(C2c3sc(=O)[nH]c3SC3C4CC(C5C(=O)N(C(C)C(=O)O)C(=O)C45)C23)cc1 (configuration not stated)	5	4	58*	27	.
Cc1cc(C(=O)N2CCCC(CO)(Cc3ccc(F)cc3)C2)c(C)o1 (configuration not stated)	.	.	1	.	.
Cc1cc(O)c(Oc2cc(C)cc(O)c2O)c(O)c1	-8	62*	-2	70*	54*
CC(C)C(=O)OC/C(O)=C(\C#N)c1nc2ccccc2[nH]1	26	15	15*	4	.
Cc1ccc2cc(CCNS(=O)(=O)c3ccc(F)cc3)c(=O)[nH]c2c1C	9	0	3	0	.
CCC(C)c1ccc(-c2cc(C(=O)OCC(=O)Nc3cc(C)on3)c3ccccc3n2)cc1 (configuration not stated)	0	2	2	-1	.
CC1=Nc2ccc(C)c3nc(C)cc(c23)N1c1ccc(C)cc1	2	.	65*	.	.
CCNC(=O)CCSc1nc(C)cc(C)n1	15	36	4	50*	16
O=C(CNC(=S)N(Cc1ccccc1)Cc1ccccc1F)NCCc1ccc(Cl)cc1	11	-1	-5	-2	.
Cc1cccc(N2CCc3c2nc2ccc(Br)cc2c3N)c1	5	78	6	57*	-14
O=C1CC(c2ccco2)Sc2ccccc2N1 (configuration not stated)	.	.	2	.	.
COc1ccc(CCN(C(=O)c2snc(C(N)=O)c2N)C(C)C(=O)NC2CCCCC2)cc1OC (configuration not stated)	.	.	1	.	.
CC1(C)C(N(O)C(=O)Nc2ccccc2)N(c2cccc(Cl)c2)C(=O)N1O (configuration not stated)	-1	-4	1	53*	-14
CCCn1c(SCC(=O)NCc2ccco2)nnc1-c1ccncc1	21	3	1	74*	-1
NS(=O)(=O)c1ccc(NC(=S)N2CCN(c3cccc(Cl)c3)CC2)cc1	1	36	-1	52*	58*
CCCCn1nc(NC(=O)COC)c2cc3ccc(C)cc3nc21	.	.	5	.	.
